Rev-RRE block – HIV Rev-RRE protein-RNA interaction inhibition. Rev peptide-RRE RNA binding, FRET. inhibition, % at 8 µM. hit rate 0.79% among 97,000. AID 704;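 active means inhibition above the screen-wide mean plus 3 SD, cut at about 35% in these data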
Target sequence (P05866 whole entry, looked up): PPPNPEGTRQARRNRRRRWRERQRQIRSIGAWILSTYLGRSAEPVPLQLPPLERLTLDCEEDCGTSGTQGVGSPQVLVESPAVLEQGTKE
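Test system – labelled RRE RNA duplex and labelled Rev peptide · Signal – fluorescein-to-Cy5 FRET, 480 nm excitation · Evaluation – % inhibition of FRET ratio versus controls · Benchmarks – DMSO low control, neomycin B high control · Incubation – 5 min RNA-compound premix plus 15 min binding step, 25 °C · Medium – HEPES pH 7.5 salt buffer with EDTA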
LYP act – increases human PTPN22 phosphatase activity | Q9Y2R2 | recombinant LYP, DiFMUP fluorescence; 0 = plate median, 100 = signal doubled | AID 697 | activation, % at 2 µM | hit rate 0.11% among 96,000;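 active means activation at 2 µM above a set limit, the mean plus 5 SD, cut at about 37% in these data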
PTPN22 inh 2 – blocks human PTPN22 phosphatase activity. recombinant LYP catalytic domain, DiFMUP fluorescence. inhibition, % at 2 µM. hit rate 0.21% among 96,000. AID 640;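 active means inhibition at 2 µM at or above a set limit, the screen mean plus 3 SD, cut at about 24% in these data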
FAK inh – blocks human focal adhesion kinase activity; biochemical FAK kinase activity assay; inhibition, %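 (tested at 7 µM)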; AID 727; hit rate 0.84% among 97,000
FAK inh conf – FAK (human) inhibition confirmed; shares compounds with FAK inh; hit rate 28% among 750; FAK kinase biochemical inhibition assay; AID 794; inhibition, % at 7 µM
Of the large screens only hits and unclear results are named; the others gave an inactive call (follow-up assays come after a bar, where shown); [ ] = dose if it differs, or a comment. Only some compounds are listed: those with a hit (about 1.8% of all), similar ones and a draw of the others. Unless noted, no stated cut-off is given here; in the data, active means inhibition above about 19%; inactive means the rest.

Nc1c(C(=O)Nc2ccccc2)sc2nc(-c3ccco3)ccc12	Rev-RRE block 36, FAK inh 26 | FAK inh conf inactive
COc1ccccc1C1C=C(c2ccc(Cl)cc2)Nc2nc(NS(C)(=O)=O)nn21 (centres undefined)	none
CC(C)CC(C(=O)N1CCc2ccccc2C1)N1C(=O)c2ccccc2C1=O (centres undefined)	none
CCN1C=CC(=C2C(=O)c3ccccc3C2=O)C=C1	FAK inh 36 | FAK inh conf inactive
Cc1ccccc1S(=O)(=O)c1c(C)cc(-c2ccccc2)[nH]c1=O	none
COc1ccc2c3c(cccc13)N(C)N=C2C	FAK inh 34 | FAK inh conf inactive
CCOc1cc(-c2cc(-c3ccc(N)cc3)nc(N)c2C#N)ccc1O	none
CCc1ccc(OCC(=O)N/N=C2\CC(=O)c3ccccc32)cc1	FAK inh 32 | FAK inh conf inactive
CC1CCCC(C)N1C(=O)c1cccc2c1-c1ccccc1/C2=N/O (centres undefined)	none
COC(=O)c1nn(C23CC4CC(CC(C4)C2)C3)c2c1C(=O)N(c1ccc(Br)cc1)C2=O	none
Cc1ccc(OCC(=O)NN=C2c3ccccc3-c3ccccc32)cc1	none
N#CC1=C(N)Oc2n[nH]c(-c3cccs3)c2C1c1ccsc1 (centres undefined)	none
O=C(NCCO)c1cccc(Nc2nc(-c3ccccc3)c3cc(Cl)ccc3n2)c1	FAK inh 33 | FAK inh conf inactive
C/C(=N\NC(=O)c1[nH]c2c([N+](=O)[O-])cc(C)cc2c1-c1ccccc1)c1cccnc1	FAK inh 20 | FAK inh conf inactive
COc1cccc(C(=O)Nc2cccc(-c3nnc(-c4ccco4)o3)c2)c1	none
Cc1n[nH]c(C)c1CCCOc1ccccc1	FAK inh 50 | FAK inh conf inactive
Cc1c(NCc2cc(Cl)ccc2O)c(=O)n(-c2ccccc2)n1C	none
Cc1ccccc1NC1=C/C(=N\S(=O)(=O)c2cccs2)c2ccccc2C1=O	FAK inh 42 | FAK inh conf 32
CCSc1nnc(-c2cccnc2)n1-c1ccc(Cl)c(C)c1	none
O=C(CC1Nc2ccccc2NC1=O)NCCc1ccccc1 (centres undefined)	none
Nc1nc2ccc([N+](=O)[O-])c(N)c2s1	FAK inh 25 | FAK inh conf inactive
Cc1sc2nc(C3CC3)nc(SCC(=O)NCc3ccco3)c2c1C	FAK inh 31 | FAK inh conf inactive
Cc1c(Cl)cccc1N=Cc1ccc([N+](=O)[O-])s1	FAK inh 25 | FAK inh conf inactive
O=C(CSc1nnc(COc2cccc3cccnc23)o1)N1CCc2ccccc21	FAK inh 20 | FAK inh conf inactive
CC(C)N1C(=O)CC2(CC[N+](C)(CCOC(=O)C(c3ccccc3)c3ccccc3)CC2)C1=O (centres undefined)	none
CC(C)c1ccc(N(C(=O)C(F)(F)F)C(C(=O)NC2CCCCC2)c2ccncc2)cc1 (centres undefined)	none
COC(=O)CSc1nc2ccccc2nc1SCC(=O)OC	none
CSc1nc(SCCO)c2sc3nc(-c4ccco4)c4c(c3c2n1)CC(C)(C)OC4	FAK inh 28 | FAK inh conf inactive
Cc1ccccc1NC(=S)NNC(=O)c1csc2c1CCC(C)C2 (centres undefined)	none
O=C(NCC1CCCO1)c1onc(CSc2ccc(F)c(F)c2)c1C(=O)O (centres undefined)	none
CCCCn1nnnc1SCC(=O)NNC(=O)C1CCCCC1	none
CCOC(=O)c1cnn(-c2ncnc3sc4c(c23)CCC4)c1N	FAK inh 26 | FAK inh conf inactive
Cc1ccc(-c2csc(N3N=C(c4ccccc4)/C(=C\c4ccc(N(C)C)cc4)C3=O)n2)cc1	none
CCOC(=O)c1cnc2ccc(C(=O)OC)cc2c1Nc1ccc2c(c1)OCCO2	FAK inh 36 | FAK inh conf inactive
Nc1c(C(=O)Nc2nc3ccccc3s2)sc2nc(-c3cccs3)ccc12	Rev-RRE block 133[fluorescence artefact?], PTPN22 inh 2 35, FAK inh 49 | FAK inh conf 27
COc1ccc(-c2cn[nH]c2N)c(OC)c1	FAK inh 31 | FAK inh conf inactive
O=c1[nH]c2ccccc2n1CCCSc1cnc2ccccc2n1	FAK inh 42 | FAK inh conf inactive
Cc1ccc(N2CC(C(=O)Nc3ccc4c(c3)OCO4)CC2=O)cc1 (centres undefined)	FAK inh 40 | FAK inh conf inactive
CC1(C)C(N(O)C(=O)Nc2ccc(Cl)cc2)N(c2ccc(Cl)cc2)C(=O)N1CC(=O)NN (centres undefined)	none
COCCn1c(SCC(=O)NCc2ccco2)nnc1-c1c[nH]c2ccccc12	FAK inh 40 | FAK inh conf inactive
O=C1c2ccccc2C(=O)N1Cc1ccco1	none
CCC(NC(=O)Nc1ccc(O)cc1)(C(F)(F)F)C(F)(F)F	FAK inh 20 | FAK inh conf inactive
CC(C)(C)n1nc2c(c1NC(=O)COc1ccc3ccccc3c1)CS(=O)(=O)C2	none
CC1=CC(=C2C(=O)c3ccccc3C2=O)C=C(C)N1Cc1ccco1	FAK inh 24 | FAK inh conf inactive
CC(=O)Nc1ccc2[nH]c(C)cc(=O)c2c1	FAK inh 81 | FAK inh conf inactive
O=C(Cn1c(=O)oc2cc(S(=O)(=O)N3CCCC3)ccc21)Nc1cccc(C(F)(F)F)c1	FAK inh 26 | FAK inh conf inactive
Cc1oc(-c2ccccc2)cc1C(=O)Nc1cccc2ccccc12	FAK inh 26 | FAK inh conf 25
COC(=O)c1ccccc1NC(=O)c1cccc(COc2ccccc2Cl)c1	FAK inh 23 | FAK inh conf inactive
O=C(NCc1ccccc1)c1ccc2nccnc2c1	none
CCCOc1ccccc1NC(=O)c1ccc(N)cc1	none
O=C(Nc1cc(Cl)ccc1O)c1snnc1-c1ccccc1	none
CCOc1ccc(/C=N/n2c(SC)nnc2-c2ccccc2)cc1OCC	none
Cc1ccc(-c2cc(C(F)(F)F)n3nc(C(=O)NCCCn4ccnc4)cc3n2)cc1C	none
O=C(Cc1ccccc1)N/N=C/c1ccc(OCC(=O)Nc2ccccc2)cc1	none
CCCc1cc(C(N)=O)c(NC(=O)c2ccco2)s1	FAK inh 27 | FAK inh conf inactive
CC1(C)Oc2ccc3ccc(=O)oc3c2/C(=C/N)C1=O	none
Cc1ccc(CSCC(=O)N/N=C/c2ccc(OCC(=O)Nc3ccc(C)cc3)cc2)cc1	FAK inh 26 | FAK inh conf inactive
CC1CCC(NCc2ccco2)CC1 (centres undefined)	none
CCOc1c(Br)cc(C2NS(=O)(=O)N=C3CCCCCN32)cc1OC (centres undefined)	FAK inh 47 | FAK inh conf inactive
Cc1nc2sc3c(NCc4ccco4)ncnc3c2c2c1COC(C)(C)C2	none
Cc1cc(NC(=O)C2C3C(=O)N(CC4CCCO4)C(C(=O)NCc4ccccc4)C34C=CC2(C)O4)no1 (centres undefined)	none
CC(=O)c1ccc(NC(=O)c2ccc3nc(-c4ccco4)c(-c4ccco4)nc3c2)cc1	FAK inh 84 | FAK inh conf 30
CCOC(=O)C(NCc1ccc2c(c1)OCO2)(NC(=O)c1ccccc1)C(F)(F)F (centres undefined)	none
O=C1NCCc2c1[nH]c1c(Cl)ccc(Cl)c21	FAK inh 73 | FAK inh conf 62
O=S(=O)(c1ccc(Oc2ccc(-c3nnco3)cc2)nc1)N1CCC(Cc2ccccc2)CC1	FAK inh 19 | FAK inh conf inactive
